Measured values published in ChEMBL document CHEMBL3120154, “2-[N-Alkyl(R-phenyl)-aminomethyl]-3-phenyl-7-trifluoromethylquinoxalines as anticancer agents inhibitors of folate enzymes” (Eur J Med Chem, 2014).

Assays:
Assay type in all cases: functional
[1] = test system: Malme-3M; assay: Cytotoxicity against human MALME-3M cells at 10^-6 M after 48 hrs by SRB assay; details: read-out: GI
[2] = test system: TK-10; assay: Cytotoxicity against human TK10 cells at 10^-8 M after 48 hrs by SRB assay; details: TK-10, 48 h, read-out: GI
[3] = test system: SK-MEL-2; assay: Cytotoxicity against human SK-MEL-2 cells at 10^-8 M after 48 hrs by SRB assay; details: SK-MEL-2, 48 h, read-out: GI
[4] = Cytotoxicity against human EKVX cells at 10^-7 M after 48 hrs by SRB assay; details: read-out: GI
[5] = test system: DU-145; assay: Cytotoxicity against human DU145 cells at 10^-7 M after 48 hrs by SRB assay; details: DU-145, 48 h, read-out: GI
[6] = Cytotoxicity against human UO31 cells at 10^-7 M after 48 hrs by SRB assay; details: UO-31, 48 h, read-out: GI
[7] = test system: CCRF-CEM; assay: Cytotoxicity against human CCRF-CEM cells at 10^-8 M after 48 hrs by SRB assay; details: read-out: GI
[8] = test system: DU-145; assay: Cytotoxicity against human DU145 cells at 10^-8 M after 48 hrs by SRB assay; details: DU-145, 48 h, read-out: GI
[9] = test system: K562; assay: Cytotoxicity against human K562 cells at 10^-6 M after 48 hrs by SRB assay; details: K562, 48 h, read-out: GI
[10] = test system: COLO 205; assay: Cytotoxicity against human COLO205 cells at 10^-8 M after 48 hrs by SRB assay; details: COLO 205, 48 h, read-out: GI
[11] = test system: SF-539; assay: Cytotoxicity against human SF539 cells at 10^-8 M after 48 hrs by SRB assay; details: SF-539, 48 h, read-out: GI
[12] = test system: LOX IMVI; assay: Cytotoxicity against human LOXIMVI cells at 10^-7 M after 48 hrs by SRB assay; details: read-out: GI
[13] = test system: OVCAR-8; assay: Cytotoxicity against human OVCAR8 cells at 10^-8 M after 48 hrs by SRB assay; details: OVCAR-8, 48 h, read-out: GI
[14] = test system: SNB-75; assay: Cytotoxicity against human SNB75 cells at 10^-8 M after 48 hrs by SRB assay; details: SNB-75, 48 h, read-out: GI
[15] = test system: SR; assay: Cytotoxicity against human SR cells at 10^-4 M after 48 hrs by SRB assay; details: read-out: GI
[16] = test system: HCC 2998; assay: Cytotoxicity against human HCC2998 cells at 10^-8 M after 48 hrs by SRB assay; details: HCC 2998, 48 h, read-out: GI
[17] = test system: OVCAR-8; assay: Cytotoxicity against human OVCAR8 cells after 48 hrs by SRB assay; details: OVCAR-8, 48 h
[18] = test system: SR; assay: Cytotoxicity against human SR cells at 10^-5 M after 48 hrs by SRB assay; details: read-out: GI
[19] = test system: M14; assay: Cytotoxicity against human M14 cells at 10^-7 M after 48 hrs by SRB assay; details: M14, 48 h, read-out: GI
[20] = test system: SK-MEL-28; assay: Cytotoxicity against human SK-MEL-28 cells at 10^-7 M after 48 hrs by SRB assay; details: SK-MEL-28, 48 h, read-out: GI
[21] = test system: HOP-62; assay: Cytotoxicity against human HOP62 cells at 10^-8 M after 48 hrs by SRB assay; details: HOP-62, 48 h, read-out: GI
[22] = Cytotoxicity against human UO31 cells at 10^-5 M after 48 hrs by SRB assay; details: UO-31, 48 h, read-out: GI
[23] = test system: HL-60(TB); assay: Cytotoxicity against human HL-60(TB) cells at 10^-7 M after 48 hrs by SRB assay; details: HL-60, 48 h, read-out: GI
Method in brief: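 NCI 60-human-tumour-cell-line screen run over a 5-log dose range (100, 10, 1, 0.1 and 0.01 µM). Cells were exposed to drug for 48 h. Growth was estimated by sulforhodamine B protein staining. Values are percent growth inhibition at each concentration, relative to untreated control cells.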

[24] = test system: SNB-75; assay: Cytotoxicity against human SNB75 cells at 10^-7 M after 48 hrs by SRB assay; details: SNB-75, 48 h, read-out: GI
[25] = test system: SW-620; assay: Cytotoxicity against human SW620 cells at 10^-7 M after 48 hrs by SRB assay; details: SW-620, 48 h, read-out: GI
[26] = test system: K562; assay: Cytotoxicity against human K562 cells at 10^-7 M after 48 hrs by SRB assay; details: K562, 48 h, read-out: GI
[27] = test system: SW-620; assay: Cytotoxicity against human SW620 cells at 10^-8 M after 48 hrs by SRB assay; details: SW-620, 48 h, read-out: GI
[28] = test system: A498; assay: Cytotoxicity against human A498 cells at 10^-8 M after 48 hrs by SRB assay; details: A498, 48 h, read-out: GI
[29] = test system: SR; assay: Cytotoxicity against human SR cells at 10^-6 M after 48 hrs by SRB assay; details: read-out: GI
[30] = test system: COLO 205; assay: Cytotoxicity against human COLO205 cells at 10^-7 M after 48 hrs by SRB assay; details: COLO 205, 48 h, read-out: GI
[31] = test system: PC-3; assay: Cytotoxicity against human PC3 cells at 10^-8 M after 48 hrs by SRB assay; details: PC-3, 48 h, read-out: GI
[32] = test system: BT-549; assay: Cytotoxicity against human BT549 cells at 10^-7 M after 48 hrs by SRB assay; details: BT-549, 48 h, read-out: GI
[33] = test system: SK-OV-3; assay: Cytotoxicity against human SKOV3 cells at 10^-7 M after 48 hrs by SRB assay; details: SK-OV-3, 48 h, read-out: GI
[34] = test system: HCC 2998; assay: Cytotoxicity against human HCC2998 cells at 10^-7 M after 48 hrs by SRB assay; details: HCC 2998, 48 h, read-out: GI
[35] = test system: HCC 2998; assay: Cytotoxicity against human HCC2998 cells at 10^-6 M after 48 hrs by SRB assay; details: HCC 2998, 48 h, read-out: GI
[36] = test system: SF-295; assay: Cytotoxicity against human SF295 cells at 10^-8 M after 48 hrs by SRB assay; details: SF-295, 48 h, read-out: GI
[37] = test system: SF-268; assay: Cytotoxicity against human SF268 cells at 10^-7 M after 48 hrs by SRB assay; details: SF-268, 48 h, read-out: GI
[38] = test system: TK-10; assay: Cytotoxicity against human TK10 cells at 10^-7 M after 48 hrs by SRB assay; details: TK-10, 48 h, read-out: GI
[39] = test system: T47D; assay: Cytotoxicity against human T47D cells at 10^-7 M after 48 hrs by SRB assay; details: read-out: GI
[40] = test system: SF-295; assay: Cytotoxicity against human SF295 cells at 10^-7 M after 48 hrs by SRB assay; details: SF-295, 48 h, read-out: GI
[41] = test system: CAKI-1; assay: Cytotoxicity against human Caki1 cells at 10^-7 M after 48 hrs by SRB assay; details: CAKI-1, 48 h, read-out: GI
[42] = test system: KM12; assay: Cytotoxicity against human KM12 cells at 10^-8 M after 48 hrs by SRB assay; details: KM12, 48 h, read-out: GI
[43] = test system: U-251; assay: Cytotoxicity against human U251 cells at 10^-8 M after 48 hrs by SRB assay; details: U-251, 48 h, read-out: GI
[44] = test system: MOLT-4; assay: Cytotoxicity against human MOLT4 cells at 10^-8 M after 48 hrs by SRB assay; details: MOLT-4, 48 h, read-out: GI

C#CCN(Cc1nc2cc(C(F)(F)F)ccc2nc1-c1ccccc1)c1ccc(C)cc1
< 40%: inhibition of growth at 1 µM [1]

CCN(Cc1nc2cc(C(F)(F)F)ccc2nc1-c1ccccc1)c1ccc(OC)c(OC)c1
11%: inhibition of growth at 0.01 µM [13]
1510 nM: GI50 [17]
< 40%: inhibition of growth at 0.01 µM [2] | inhibition of growth at 0.01 µM [3] | inhibition of growth at 0.1 µM [4] | inhibition of growth at 0.1 µM [5] | inhibition of growth at 0.1 µM [6] | inhibition of growth at 0.01 µM [7] | inhibition of growth at 0.01 µM [8] | inhibition of growth at 1 µM [9] | inhibition of growth at 0.01 µM [10] | inhibition of growth at 0.01 µM [11] | inhibition of growth at 0.1 µM [12] | inhibition of growth at 0.01 µM [14] | inhibition of growth at 0.01 µM [16] | inhibition of growth at 0.1 µM [19] | inhibition of growth at 0.1 µM [20] | inhibition of growth at 0.01 µM [21] | inhibition of growth at 10 µM [22] | inhibition of growth at 0.1 µM [23] | inhibition of growth at 0.1 µM [24] | inhibition of growth at 0.1 µM [25] | inhibition of growth at 0.1 µM [26] | inhibition of growth at 0.01 µM [27] | inhibition of growth at 0.01 µM [28] | inhibition of growth at 1 µM [29] | inhibition of growth at 0.1 µM [30] | inhibition of growth at 0.01 µM [31] | inhibition of growth at 0.1 µM [32] | inhibition of growth at 0.1 µM [33] | inhibition of growth at 0.1 µM [34] | inhibition of growth at 1 µM [35] | inhibition of growth at 0.01 µM [36] | inhibition of growth at 0.1 µM [37] | inhibition of growth at 0.1 µM [38] | inhibition of growth at 0.1 µM [39] | inhibition of growth at 0.1 µM [40] | inhibition of growth at 0.1 µM [41] | inhibition of growth at 0.01 µM [42] | inhibition of growth at 0.01 µM [43] | inhibition of growth at 0.01 µM [44]
56%: inhibition of growth at 10 µM [18]
145%: inhibition of growth at 100 µM [15]
